The record followed here is ChEMBL document CHEMBL2069230, “Synthesis, biological evaluation, and docking studies of 3-(substituted)-aryl-5-(9-methyl-3-carbazole)-1H-2-pyrazolines as potent anti-inflammatory and antioxidant agents” (Bioorg Med Chem Lett, 2012).

Series [1] can be described thus: Antioxidant activity assessed as superoxide radical scavenging activity at 100 uM after 5 mins by NBT reduction assay. The series is classed as functional. Put shortly: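 Superoxide generated in Tris-HCl (100 mM, pH 7.4) with NBT (300 µM), NADH (936 µM) and sample (0.1 mM); NBT reduction read after 5 min at room temperature as absorbance at 560 nm. Ascorbic acid (0.1 mM) reference.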

Series [2] can be described thus: Antioxidant activity assessed as H2O2-induced hydroxyl radical scavenging activity at 100 uM after 5 mins by spectrophotometry. The format is functional. The gist of the method:
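Mixture of FeCl2 (1 mM), 1,10-phenanthroline (1 mM), phosphate buffer (0.2 M, pH 7.8), H2O2 (0.17 M) and sample (0.1 mM); reaction started with H2O2, 5 min at room temperature, absorbance at 560 nm. Ascorbic acid (0.1 mM) reference.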

Series [3] has as its system Radical scavenging activity. Nature of the series: Antioxidant activity assessed as DPPH radical scavenging activity at 100 uM after 20 mins by spectrophotometry. The series is classed as functional. The gist of the method:
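Test solution (0.1 mM) mixed with an equal quantity of 0.1 mM DPPH in ethanol; 20 min at room temperature, then DPPH reduction read as absorbance at 517 nm. Ascorbic acid (0.1 mM) as reference.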

The target in series [4] is Prostaglandin G/H synthase 1 (Homo sapiens) (UniProt P23219). Nature of the series: Inhibition of COX1 peroxidase activity assessed as formation of TMPD at 100 uM by colorimetric analysis. Put shortly: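 COX-1 peroxidase activity: assay buffer, heme and enzyme with sample (0.1 mM); oxidized TMPD appearance monitored colorimetrically at 590 nm.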
For a further series, the species on record is Homo sapiens. The series can be described thus: Selectivity ratio of inhibition of COX2 to inhibition of COX1.
For series [5], the system named is Mus musculus. Nature of the series: Toxicity in carrageenan-challenged AKR mouse up to 0.5 mmol/kg dosed intradermally. The series is classed as organism-based. The note with it: in vivo, other.
Series [6] concerns Mus musculus. The series can be described thus: Antiinflammatory activity in AKR mouse assessed as inhibition of carrageenan-induced paw edema at 0.01 mmol/kg dosed intradermally after 3.5 hrs relative to vehicle-treated control. The series is classed as functional. Put shortly: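 Edema induced in right hind paw of AKR mice (both sexes, pregnant females excluded, fasted during experiment) by intradermal 0.05 mL of 2% carrageenin in water; 6–10 animals per group. Paw weight increase, injected vs uninjected paw, compared with water-treated controls as percent edema inhibition; experiments in duplicate, mean of two.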

Prostaglandin G/H synthase 1 (Homo sapiens), sequence (P23219 whole entry): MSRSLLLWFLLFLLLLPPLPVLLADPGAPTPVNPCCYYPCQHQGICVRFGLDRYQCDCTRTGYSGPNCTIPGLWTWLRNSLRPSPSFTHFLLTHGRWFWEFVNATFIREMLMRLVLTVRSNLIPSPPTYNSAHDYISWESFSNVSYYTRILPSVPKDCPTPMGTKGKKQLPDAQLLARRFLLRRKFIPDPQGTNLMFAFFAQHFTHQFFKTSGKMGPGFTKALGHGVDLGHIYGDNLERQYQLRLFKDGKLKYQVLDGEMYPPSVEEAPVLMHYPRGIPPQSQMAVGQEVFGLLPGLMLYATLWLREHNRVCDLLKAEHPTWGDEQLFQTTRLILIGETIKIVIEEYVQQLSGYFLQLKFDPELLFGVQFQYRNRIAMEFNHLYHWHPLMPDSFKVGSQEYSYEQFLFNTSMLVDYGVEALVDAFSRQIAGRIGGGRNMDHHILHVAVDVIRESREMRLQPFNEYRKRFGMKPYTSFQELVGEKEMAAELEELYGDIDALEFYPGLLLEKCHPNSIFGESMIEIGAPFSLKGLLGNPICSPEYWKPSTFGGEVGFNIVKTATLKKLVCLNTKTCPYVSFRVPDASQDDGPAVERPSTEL

Take `O=C1O[C@H]([C@@H](O)CO)C(O)=C1O`: the Activity in series [1] was 52%; in series [2], 88.3%; in series [3], 91.5%.
In the case of `Cn1c2ccccc2c2cc(C3CC(c4ccccc4)=NN3)ccc21` (stereo unspecified), the Activity in series [1] is 63.2%; in series [2] it was 63.5%; in series [3], 79.9%. Also, in series [4], the inhibition (in general, the drop in the measured response relative to a control, in per cent) is 10.2%. Moreover, the Selectivity ratio in the series listed under Homo sapiens turned out to be 2.16.
The matching figures for `Cn1c2ccccc2c2cc(C3CC(c4ccc(F)cc4F)=NN3)ccc21` (stereo unspecified): 63.2%, 60.2%, 83.8%, 10.4% and 2.58.
Turning to `COc1ccc(C2=NNC(c3ccc4c(c3)c3ccccc3n4C)C2)cc1OC` (stereo unspecified), the Activity in series [1] is 69.4%; with Mus musculus [5], “Non-toxic”; in series [2] it was 69.3%; in series [3], 84%. Besides, the inhibition in series [4] worked out at 24.1%. Besides, the Selectivity ratio in the series listed under Homo sapiens turned out to be 3.66. In the series with Mus musculus [6], the inhibition in vivo (usually how much of the control response was suppressed) at 10 µmol/kg is 60.3%.
Take `Cn1c2ccccc2c2cc(C3CC(c4ccc(Br)cc4)=NN3)ccc21` (stereo unspecified): the figures for the Activity in series [1], in series [2] and in series [3] were 56.2%, 57.5% and 80.6%, respectively. In addition, the inhibition in series [4] stood at 87.4%. In addition, the Selectivity ratio in the series listed under Homo sapiens turned out to be 1.02.
The matching figures for `Cn1c2ccccc2c2cc(C3CC(c4ccc(Cl)cc4)=NN3)ccc21` (stereo unspecified): 62.4%, 55%, 79.3%, 10.2% and 1.24.
For `COc1ccc(C2=NNC(c3ccc4c(c3)c3ccccc3n4C)C2)cc1` (stereo unspecified), the Activity in series [1] is 56.2%; with Mus musculus [5] it was “Non-toxic”; in series [2] it was 58.2%; in series [3], 80.8%. For the same molecule, the inhibition in series [4] was found to be 20.6%. Further, the Selectivity ratio in the series filed under Homo sapiens stood at 4.06. Moreover, the inhibition in vivo at 10 µmol/kg in the series with Mus musculus [6] was determined as 51.4%.
For the molecule `Cn1c2ccccc2c2cc(C3CC(c4ccc(Cl)c(Cl)c4)=NN3)ccc21` (stereo unspecified), the Activity was 61.4% in series [1], 65.1% in series [2] and 87.4% in series [3]. For the same molecule, the inhibition in series [4] came out at 12.2%. For the same molecule, the Selectivity ratio in the series listed under Homo sapiens came to 1.34.
On to `Cn1c2ccccc2c2cc(C3CC(c4cccs4)=NN3)ccc21` (stereo unspecified), for which the Activity in series [1] was 81.1%; in the series with Mus musculus [5] it was “Non-toxic”; in series [2] it was 63.1%; in series [3], 85.3%. The inhibition in series [4] worked out at 18.5%. For the same molecule, the Selectivity ratio in the series filed under Homo sapiens came to 2.61. Moreover, in the series on Mus musculus [6], the inhibition in vivo at 10 µmol/kg amounted to 42.2%.
Turning to `Cn1c2ccccc2c2cc(C3CC(c4ccccn4)=NN3)ccc21` (stereo unspecified), the Activity turned out to be 62.2% in series [1], 54.8% in series [2] and 72% in series [3]. Further, in series [4], the inhibition amounted to 20.1%. Further, the Selectivity ratio in the series filed under Homo sapiens came out at 2.06.
As to `Cn1c2ccccc2c2cc(C3CC(c4ccc(Cl)cc4Cl)=NN3)ccc21` (stereo unspecified), the Activity is 81.7% in series [1], 69.3% in series [2] and 92.1% in series [3]. Moreover, in series [4], the inhibition was 24.1%. In addition, the Selectivity ratio in the series listed under Homo sapiens amounted to 1.68.
As to `Cn1c2ccccc2c2cc(C3CC(c4ccc(F)cc4)=NN3)ccc21` (stereo unspecified), the Activity in series [1] is 45.6%; in series [2], 54.6%; in series [3], 79.3%. In addition, the inhibition in series [4] amounted to 46.2%. In the series listed under Homo sapiens, the Selectivity ratio is 0.49.
Consider `Cn1c2ccccc2c2cc(C3CC(c4cc(Cl)ccc4Cl)=NN3)ccc21` (stereo unspecified), for which the Activity came to 86.3% in series [1], 78.6% in series [2] and 91.7% in series [3]. Besides, the inhibition in series [4] was 8.85%. Moreover, the Selectivity ratio in the series listed under Homo sapiens came out at 1.14.
For `Cn1c2ccccc2c2cc(C3CC(c4ccc(F)c(F)c4)=NN3)ccc21` (stereo unspecified) the same measures were 69.4%, 63.2%, 79.8%, 90.8% and 0.22.
`COc1cc(OC)c(C2=NNC(c3ccc4c(c3)c3ccccc3n4C)C2)c(OC)c1` (stereo unspecified): the Activity was 70.4% in series [1], “Non-toxic” in the series on Mus musculus [5], 74.3% in series [2] and 86% in series [3]. Also, the inhibition in series [4] stood at 23.5%. Besides, in the series listed under Homo sapiens, the Selectivity ratio was 3.69. Also, the inhibition in vivo at 10 µmol/kg in the series with Mus musculus [6] turned out to be 54.3%.
Take `Cn1c2ccccc2c2cc(C3CC(c4ccc([N+](=O)[O-])cc4)=NN3)ccc21` (stereo unspecified): the Activity in series [1] worked out at 65.1%; in series [2], 64.8%; in series [3], 81.1%. For the same molecule, the inhibition in series [4] is 14.2%. Moreover, in the series filed under Homo sapiens, the Selectivity ratio came out at 1.3.
